Test results published in ChEMBL document CHEMBL3414471 (J Med Chem, 2015).
Active and inactive are the calls of the source. The rule behind the calls is not given here.

Experiments:
Assay type in all cases: functional, cell-based
[1] = molecular target: T1, 5-hydroxytryptamine receptor 2B (Homo sapiens, UniProt P41595); assay: Agonist activity at human 5-HT2B receptor expressed in HEK293 cells assessed as calcium flux by FLIPR assay
[2] = molecular target: T2, 5-hydroxytryptamine receptor 2C (Homo sapiens, UniProt P28335); assay: Agonist activity at human 5-HT2C receptor expressed in HEK293 cells assessed as calcium flux by FLIPR assay
T2 sequence (P28335 whole entry): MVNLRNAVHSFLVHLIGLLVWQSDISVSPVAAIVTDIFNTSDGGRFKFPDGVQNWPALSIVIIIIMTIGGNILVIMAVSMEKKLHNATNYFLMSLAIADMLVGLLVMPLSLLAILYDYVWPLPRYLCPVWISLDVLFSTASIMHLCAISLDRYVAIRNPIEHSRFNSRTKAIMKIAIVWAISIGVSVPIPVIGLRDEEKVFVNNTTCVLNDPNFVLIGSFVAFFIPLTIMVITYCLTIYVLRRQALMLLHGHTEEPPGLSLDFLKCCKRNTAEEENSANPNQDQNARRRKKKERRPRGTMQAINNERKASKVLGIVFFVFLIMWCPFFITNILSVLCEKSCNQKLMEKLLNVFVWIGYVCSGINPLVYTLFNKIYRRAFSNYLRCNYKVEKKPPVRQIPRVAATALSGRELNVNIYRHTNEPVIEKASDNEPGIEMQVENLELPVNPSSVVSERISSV

[3] = molecular target: T3, 5-hydroxytryptamine receptor 2C (Homo sapiens) (UniProt P28335); assay: Agonist activity at human 5-HT2C receptor expressed in HEK293 cells assessed as calcium flux by FLIPR assay relative to 5-HT
T3 sequence (whole entry): T2 sequence (P28335 whole entry)
How it was run: (§1)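 Flp-In-293 cells stably expressing human 5-HT2A, 5-HT2B or 5-HT2C-INI; grown 24–48 h in DMEM/10% dialyzed FBS, plated on poly-L-Lys at 12000 cells/well in 1% dialyzed FBS for 24 h. Loaded 1 h at 37 °C with calcium dye in HBSS, 20 mM Hepes pH 7.40, 2.5 mM probenecid.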

[4] = molecular target: T4, 5-hydroxytryptamine receptor 2A (Homo sapiens, UniProt P28223); assay: Agonist activity at human 5-HT2A receptor expressed in HEK293 cells assessed as calcium flux at 10 uM by FLIPR assay
How it was run: (§2)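 Flp-In-293 cells stably expressing human 5-HT2A, 5-HT2B or 5-HT2C-INI, grown in DMEM with 10% dialyzed FBS, then plated for 24 h in 1% dialyzed FBS. Cells were loaded 1 h at 37 °C with calcium dye in Hepes-buffered HBSS, pH 7.40, containing 2.5 mM probenecid. FLIPR read 10 s baseline, then 120 s after drug addition.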

[5] = molecular target: T1, 5-hydroxytryptamine receptor 2B; assay: Agonist activity at human 5-HT2B receptor expressed in HEK293 cells assessed as calcium flux by FLIPR assay relative to 5-HT; how it was run: as §1
[6] = molecular target: T4, 5-hydroxytryptamine receptor 2A; assay: Agonist activity at human 5-HT2A receptor expressed in HEK293 cells assessed as calcium flux by FLIPR assay
[7] = molecular target: T4, 5-hydroxytryptamine receptor 2A; assay: Agonist activity at human 5-HT2A receptor expressed in HEK293 cells assessed as calcium flux by FLIPR assay relative to 5-HT; how it was run: as §1
[8] = molecular target: T1, 5-hydroxytryptamine receptor 2B; assay: Agonist activity at human 5-HT2B receptor expressed in HEK293 cells assessed as calcium flux at 10 uM by FLIPR assay; how it was run: as §2

T1 sequence (P41595 whole entry): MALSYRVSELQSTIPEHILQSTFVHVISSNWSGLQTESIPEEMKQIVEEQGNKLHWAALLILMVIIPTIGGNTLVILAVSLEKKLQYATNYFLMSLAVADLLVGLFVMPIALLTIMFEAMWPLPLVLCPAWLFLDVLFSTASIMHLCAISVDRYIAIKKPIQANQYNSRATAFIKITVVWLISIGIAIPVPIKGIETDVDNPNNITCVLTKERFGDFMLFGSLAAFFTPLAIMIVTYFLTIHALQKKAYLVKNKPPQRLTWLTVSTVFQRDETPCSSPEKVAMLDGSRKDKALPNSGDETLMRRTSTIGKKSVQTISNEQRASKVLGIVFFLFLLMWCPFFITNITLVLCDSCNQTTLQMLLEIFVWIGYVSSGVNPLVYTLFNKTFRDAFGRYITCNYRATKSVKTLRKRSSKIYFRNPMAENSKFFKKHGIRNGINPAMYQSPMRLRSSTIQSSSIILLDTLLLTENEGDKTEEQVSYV
T4 sequence (P28223 whole entry): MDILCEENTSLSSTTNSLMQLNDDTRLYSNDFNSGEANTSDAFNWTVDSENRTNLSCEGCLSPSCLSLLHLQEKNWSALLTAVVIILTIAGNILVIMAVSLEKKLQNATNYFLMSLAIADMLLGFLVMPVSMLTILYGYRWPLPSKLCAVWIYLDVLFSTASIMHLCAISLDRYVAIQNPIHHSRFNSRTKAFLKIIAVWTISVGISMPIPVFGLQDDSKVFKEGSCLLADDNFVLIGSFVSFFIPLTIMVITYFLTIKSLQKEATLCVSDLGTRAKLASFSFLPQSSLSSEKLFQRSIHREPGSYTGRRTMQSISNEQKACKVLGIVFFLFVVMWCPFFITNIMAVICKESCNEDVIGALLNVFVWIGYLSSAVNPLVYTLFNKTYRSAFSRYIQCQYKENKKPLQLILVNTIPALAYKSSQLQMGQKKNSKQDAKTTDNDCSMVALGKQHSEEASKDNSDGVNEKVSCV

Row | Structure (SMILES) | EC50 [1] | EC50 [2] | Emax [3] | Activity [4] | Emax [5] | EC50 [6] | Emax [7] | Activity [8]
1 | CCOc1ccc(Cl)cc1[C@@H]1C[C@H]1CN | 2.31 µM | 646 nM | 72% | inactive | 26% |  |  | 
2 | COCCOc1ccc(Cl)cc1[C@@H]1C[C@H]1CN | 5.3 µM | 667 nM | 45% | inactive | 32% |  |  | 
3 | CCCOc1ccc(F)cc1[C@@H]1C[C@H]1CN | 0.735 µM | 296 nM | 80% | inactive | 11% |  |  | 
4 | CCOc1ccc(Cl)cc1[C@H]1C[C@@H]1CN | 0.086 µM | 13 nM | 91% |  | 45% | 1210 nM | 49% | 
5 | NC[C@@H]1C[C@H]1c1cc(Cl)ccc1OCC(F)F | 1.48 µM | 914 nM | 64% |  | 30% | 1300 nM | 43% | 
6 | NC[C@@H]1C[C@H]1c1cc(Cl)ccc1OCCCF | 6.17 µM | 1260 nM | 24% | inactive | 22% |  |  | 
7 | NC[C@H]1C[C@@H]1c1cc(Cl)ccc1OCC1CC1 | 5.01 µM | 251 nM | 75% | inactive | 20% |  |  | 
8 | CCCOc1ccc(Cl)cc1[C@@H]1C[C@H]1CN | 3 µM | 1230 nM | 31% | inactive | 21% |  |  | 
9 | NC[C@H]1C[C@@H]1c1cc(Cl)ccc1OCC(F)F | 0.839 µM | 91 nM | 81% |  | 27% | 1810 nM | 31% | 
10 | NC[C@H]1C[C@@H]1c1cc(Cl)ccc1OCCCF | 4.91 µM | 206 nM | 60% | inactive | 22% |  |  | 
11 | C#CCOc1ccc(Cl)cc1[C@H]1C[C@@H]1CN | 4.6 µM | 63 nM | 65% |  | 29% | 1010 nM | 21% | 
12 | C=C(C)COc1ccc(Cl)cc1[C@H]1C[C@@H]1CN | 0.422 µM | 212 nM | 90% |  | 32% | 903 nM | 26% | 
13 | CCCCOc1ccc(Cl)cc1[C@@H]1C[C@H]1CN |  | 683 nM | 50% |  |  |  |  | inactive
14 | C[C@H]1CNCCc2ccc(Cl)cc21 |  |  |  |  |  |  | 68% | 
15 | CSCCOc1ccc(Cl)cc1[C@H]1C[C@@H]1CN |  | 244 nM | 24% | inactive |  |  |  | inactive
16 | CCCOc1ccc(F)cc1[C@H]1C[C@@H]1CN | 1.99 µM | 11 nM | 88% |  | 33% | 1020 nM | 15% | 
17 | C#CCOc1ccc(Cl)cc1[C@@H]1C[C@H]1CN | 4.41 µM | 365 nM | 71% | inactive | 30% |  |  | 
18 | CC(C)Oc1ccc(Cl)cc1[C@H]1C[C@@H]1CN | 0.997 µM | 91 nM |  |  |  | 4000 nM |  | 
19 | CCCCOc1ccc(Cl)cc1[C@H]1C[C@@H]1CN |  | 288 nM | 33% |  |  |  |  | inactive
20 | CC(C)Oc1ccc(Cl)cc1[C@@H]1C[C@H]1CN | 5.66 µM | 2480 nM |  |  |  |  |  | 
21 | NC[C@@H]1C[C@H]1c1cc(Cl)ccc1OCCF | 4.52 µM | 1130 nM | 59% | inactive | 31% |  |  | 
22 | CSCCOc1ccc(Cl)cc1[C@@H]1C[C@H]1CN |  | 1760 nM | 11% | inactive |  |  |  | inactive
23 | NC[C@@H]1C[C@H]1c1cc(Cl)ccc1OCC1CC1 | 3.03 µM | 1080 nM | 51% | inactive | 32% |  |  | 
24 | C=CCOc1ccc(Cl)cc1[C@@H]1C[C@H]1CN | 4.3 µM | 737 nM | 42% | inactive | 28% |  |  | 
